This passage reports K0.5, EC50 and Stimulation results from ChEMBL document CHEMBL1129293 (J Med Chem, 1996).

The target of assay [1] is D(1A) dopamine receptor (Rattus norvegicus) (UniProt P18901). In words: Affinity towards Dopamine receptor D1 was evaluated in rat striatal membrane using [3H]SCH-23,390 as radioligand. Format: cell membranes. As to conditions: Striatum. The gist of the method:
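Male Sprague-Dawley rats, 200–400 g; striatum dissected from coronal slices, used fresh or held at -70 °C. Membranes homogenized and twice centrifuged at 27000g in ice-cold 50 mM HEPES, 4.0 mM MgCl2, pH 7.4, final ca. 2.0 mg wet weight/mL. Incubation with [3H]SCH23390 at 37 °C for 15 min; bound radioactivity by liquid scintillation; protein by Lowry.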

The target in assay [2] is D(1A) dopamine receptor (Rattus norvegicus, UniProt P18901). Put plainly: Effective concentration was determined for the adenylate cyclase activity in rat striatal tissue as a measure of Dopamine receptor D1 functional activity. Format: tissue-based, Striatum.
Assay [3] addresses D(2) dopamine receptor (Rattus norvegicus) (UniProt P61169). Put plainly: Affinity towards Dopamine receptor D2 was evaluated in rat striatal membrane using [3H]spiperone as radioligand. Format: cell membranes. The settings on record: Striatum.
Assay [4] is filed under the species Rattus norvegicus. Put plainly: Evaluated for the maximum stimulation of adenylate cyclase in rat striatal tissue with respect to the maximum stimulation caused by dopamine. Format: functional, Striatum.

Structures are written as SMILES. Where only a bound is given, the exact number is not on record here.

Sequence of D(2) dopamine receptor (Rattus norvegicus) (P61169 whole entry): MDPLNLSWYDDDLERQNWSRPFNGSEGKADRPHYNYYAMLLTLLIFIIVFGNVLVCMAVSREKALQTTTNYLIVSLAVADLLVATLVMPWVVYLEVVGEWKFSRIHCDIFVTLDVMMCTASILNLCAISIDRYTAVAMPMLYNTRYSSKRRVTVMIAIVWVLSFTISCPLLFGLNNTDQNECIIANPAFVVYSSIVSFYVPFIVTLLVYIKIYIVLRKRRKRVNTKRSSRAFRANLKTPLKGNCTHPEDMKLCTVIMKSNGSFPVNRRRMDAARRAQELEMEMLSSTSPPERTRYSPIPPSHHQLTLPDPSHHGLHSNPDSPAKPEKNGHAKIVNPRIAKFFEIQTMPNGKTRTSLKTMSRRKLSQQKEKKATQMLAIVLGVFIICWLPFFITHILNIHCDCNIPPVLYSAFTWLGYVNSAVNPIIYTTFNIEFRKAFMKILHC
Sequence of D(1A) dopamine receptor (P18901 whole entry): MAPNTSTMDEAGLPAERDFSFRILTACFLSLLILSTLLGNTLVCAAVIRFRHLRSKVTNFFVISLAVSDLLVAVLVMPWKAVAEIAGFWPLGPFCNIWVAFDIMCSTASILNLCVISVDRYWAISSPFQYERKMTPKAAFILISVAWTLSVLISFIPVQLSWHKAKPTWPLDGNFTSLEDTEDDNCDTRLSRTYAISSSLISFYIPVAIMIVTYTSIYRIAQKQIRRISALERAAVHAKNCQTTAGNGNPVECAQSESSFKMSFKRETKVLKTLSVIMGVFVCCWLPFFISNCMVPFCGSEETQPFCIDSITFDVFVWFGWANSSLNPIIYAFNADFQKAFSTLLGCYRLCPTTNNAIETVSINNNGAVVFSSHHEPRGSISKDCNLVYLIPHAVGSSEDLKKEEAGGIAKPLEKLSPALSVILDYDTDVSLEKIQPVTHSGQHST
Sequence of D(1A) dopamine receptor (Rattus norvegicus) (P18901 whole entry): as above

As a reminder, the EC50 is the midpoint of the concentration-response curve. Read a low EC50 as an effect from little substance. Take `CCCN1Cc2ccccc2[C@@H]2c3cc(O)c(O)cc3CC[C@H]21`: the K0.5 in assay [1] was determined as 326 nM; in assay [3] it was 27 nM. The same molecule returned an EC50 in assay [2] of more than 10 µM. Besides, the Stimulation in assay [4] came out at 36%.
`Oc1cc2c(cc1O)[C@@H]1c3ccccc3CN[C@@H]1CC2` (relative stereo): the K0.5 in assay [1] and in assay [3] was more than 1000 nM each time. In addition, the Stimulation in assay [4] is listed as 17%.
In assay [4], `NC[C@@H]1O[C@H](C23CC4CC(CC(C4)C2)C3)Cc2c1ccc(O)c2O` came in with a Stimulation of 92%.
As to `NC[C@@H]1O[C@H](c2ccccc2)Cc2c1ccc(O)c2O`, the results for the K0.5 in assay [1] and in assay [3] were 0.9 nM and 41 nM, respectively. Besides, the Stimulation in assay [4] is 96%.
With `CN1Cc2ccccc2[C@@H]2c3ccc(O)c(O)c3CC[C@H]21`, the K0.5 in assay [1] is 477 nM; in assay [3], 61 nM. In assay [2], this molecule returned an EC50 of more than 10 µM. The molecule also had a Stimulation in assay [4] of 22%.
In the case of `C=CCN1CCc2c(cc(O)c(O)c2Cl)[C@@H](c2ccccc2)C1`, the K0.5 in assay [1] was 4 nM; in assay [3], 73 nM. The same molecule returned a Stimulation in assay [4] of 94%.
Turning to `CN1CCc2cc(Cl)c(O)cc2[C@@H](c2ccccc2)C1`, in assay [3], the K0.5 was 600 nM.
Consider `CCCN1CCC[C@@H]2Cc3n[nH]cc3C[C@H]21`, for which the K0.5 was more than 10000 nM in assay [1] and 49 nM in assay [3].
As for `Oc1ccc([C@@H]2CNCc3sccc32)cc1O`, the K0.5 in assay [1] worked out at 61 nM; in assay [3], 142 nM. The molecule further returned an EC50 in assay [2] of 0.7 µM. The Stimulation in assay [4] stood at 120%.
In the same order, the values of `Oc1ccc2c(c1O)CCC(NCc1ccccc1)C2` (configuration not stated) are more than 1000 nM, more than 1000 nM, more than 1 µM and 38%.
Turning to `NCCc1ccc(O)c(O)c1` [DOPAMINE], the K0.5 in assay [1] was 267 nM. For the same molecule, the Stimulation in assay [4] is on record as 100%.
Regarding `Oc1cc2c(cc1O)CC(NCc1ccccc1)CC2` (configuration not stated), the K0.5 is more than 1000 nM in assay [1] and 335 nM in assay [3]. Also, in assay [2], the half-maximal effective concentration (EC50) was more than 10 µM. This molecule came in with a Stimulation in assay [4] of 25%.
The corresponding values for `C=CCN1Cc2ccccc2[C@@H]2c3cc(O)c(O)cc3CC[C@H]21` are 328 nM, 182 nM, more than 10 µM and 32%.
With `Oc1cc2c(cc1O)[C@H]1c3ccccc3CN[C@@H]1CC2` [DIHYDREXIDINE], the results for the K0.5 in assay [1] and in assay [3] were 2.3 nM and 43.8 nM, respectively. Further, in assay [4], the Stimulation is 120%.
